The source made the active and inactive calls. No cut-off for these calls is given here.
Experiments:
[1] = Antitumor activity in high alert medicated patient derived human GBM1 cells xenografted in immunodeficient nude mouse model assessed as T/C ratio at 20 mg/kg,ip QD cotreatment with Temozolomide at 42 mg/kg,po QD and measured after 11 days; type: functional; details: time 11 day
Outline: (§1)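 Female athymic nude mice bearing subcutaneous GBM1-HAM PDX fragments (20 mm³); treatment began day 11 post-implant at tumour volumes 75-196 mm³, 10 per group. Compound i.p. daily in cyclodextrin vehicle (17 days alone, 27 days in combination); temozolomide 42 mg/kg p.o. daily for 5 days in PBS/glucose/Tween 80. Calliper volumes three times weekly; body weight and clinical signs monitored.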

[2] = Antitumor activity in high alert medicated patient derived human GBM1 cells xenografted in immunodeficient nude mouse model assessed as T/C ratio at 50 mg/kg,ip QD cotreatment with Temozolomide at 42 mg/kg,po QD and measured from 9 to 11 days; type: functional; details: time 9-11 day; outline: as §1
[3] = Antitumor activity in high alert medicated patient derived human GBM1 cells xenografted in immunodeficient nude mouse model assessed as change in tumor volume at 50 mg/kg,ip QD cotreatment with Temozolomide at 42 mg/kg,po QD and measured after 11 days relative to control; type: functional; details: time 11 day; outline: as §1
[4] = Antitumor activity in high alert medicated patient derived human GBM1 cells xenografted in immunodeficient nude mouse model assessed as change in tumor volume at 20 mg/kg,ip QD cotreatment with Temozolomide at 42 mg/kg,po QD and measured after 11 days relative to control; type: functional; details: time 11 day; outline: as §1
[5] = Toxicity in immunodeficient nude mouse model xenografted with high alert medicated patient derived human GBM1 cells assessed as clinical symptoms at 50 mg/kg,ip QD for 17 days; type: organism-based; details: in vivo, 408 h, time 17 day; outline: as §1
[6] = Toxicity in immunodeficient nude mouse model xenografted with high alert medicated patient derived human GBM1 cells assessed as body weight change at 20 mg/kg,ip QD for 27 days cotreatment with Temozolomide at 42 mg/kg,po QD for 5 days; type: organism-based; details: in vivo, 648 h, time 27 day; outline: as §1
[7] = Antitumor activity in high alert medicated patient derived human GBM1 cells xenografted in immunodeficient nude mouse model assessed as T/C ratio at 50 mg/kg,ip QD and measured after 9 to 11 days; type: functional; details: time 9-11 day; outline: as §1
[8] = molecular target: T1, Oxysterol-binding protein 1 (Homo sapiens) (UniProt P22059); assay: Inhibition of human OSBP in human hTERT-RPE1 cells assessed as increase in OSBP recruitment at TGN and measured after 4 hrs by confocal microscopy; type: cell-based
T1 sequence (whole entry): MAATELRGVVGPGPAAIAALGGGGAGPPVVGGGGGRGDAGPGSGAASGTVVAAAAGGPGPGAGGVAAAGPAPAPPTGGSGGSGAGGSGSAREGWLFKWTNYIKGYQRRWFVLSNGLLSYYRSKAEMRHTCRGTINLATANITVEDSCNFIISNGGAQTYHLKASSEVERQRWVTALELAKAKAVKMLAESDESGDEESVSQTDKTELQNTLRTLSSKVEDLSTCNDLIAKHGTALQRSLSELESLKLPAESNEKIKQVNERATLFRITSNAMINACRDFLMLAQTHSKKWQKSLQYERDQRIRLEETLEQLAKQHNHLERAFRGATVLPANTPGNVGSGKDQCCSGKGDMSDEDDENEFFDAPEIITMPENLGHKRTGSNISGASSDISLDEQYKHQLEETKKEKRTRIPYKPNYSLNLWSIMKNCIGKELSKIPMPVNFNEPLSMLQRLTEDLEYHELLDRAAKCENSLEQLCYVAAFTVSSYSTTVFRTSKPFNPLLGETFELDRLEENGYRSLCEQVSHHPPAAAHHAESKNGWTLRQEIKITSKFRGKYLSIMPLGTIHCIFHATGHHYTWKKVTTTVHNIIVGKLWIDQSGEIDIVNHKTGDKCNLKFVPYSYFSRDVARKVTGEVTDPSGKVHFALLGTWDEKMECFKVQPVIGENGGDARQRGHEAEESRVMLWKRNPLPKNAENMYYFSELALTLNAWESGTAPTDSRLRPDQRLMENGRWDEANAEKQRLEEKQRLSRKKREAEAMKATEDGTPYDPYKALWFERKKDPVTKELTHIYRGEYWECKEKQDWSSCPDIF

[9] = Permeability across blood brain barrier in Swiss mouse assessed as brain to plasma ratio of (2R,4aR,9aR)-7-((E)-2-(5-hydroxy-2,2-dimethylchroman-7-yl)vinyl)-1,1,4a-trimethyl-2,3,4,4a,9,9a-hexahydro-1H-xanthene-2,5-diol metabolite at 15 mg/kg, ip and measured after 1.5 hrs by LC-MS/MS analysis; type: ADME, organism-based
Outline: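 Nine male Swiss mice given 15 mg/kg prodrug i.p. (4 mg/mL in cyclodextrin vehicle). Blood taken from three mice at each of 0.25, 0.75 and 1.5 h; animals then saline-perfused transcardially under isoflurane. Plasma and brain homogenate (1:1 water) acetonitrile-precipitated and analyzed by LC-MS/MS.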

[10] = Prodrug conversion in Swiss mouse plasma assessed as half life of (2R,4aR,9aR)-7-((E)-2-(5-hydroxy-2,2-dimethylchroman-7-yl)vinyl)-1,1,4a-trimethyl-2,3,4,4a,9,9a-hexahydro-1H-xanthene-2,5-diol metabolite at 20 mg/kg, IP and measured upto 6 hrs by LC-MS/MS analysis; type: ADME, organism-based; details: in vivo
Outline: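 Male Swiss mice (5-6 weeks, 3 per dose) given a single i.p. dose of prodrug, 2.5 mg/mL in 15% hydroxypropyl-β-cyclodextrin in 65 mM phosphate pH 7.4. Retro-orbital blood taken at 5, 15, 30 min and 1, 3, 6 h; plasma acetonitrile-precipitated. Parent and metabolite quantified by LC-MS/MS with a 1-2,000 ng/mL calibration.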

[11] = Toxicity in immunodeficient nude mouse model xenografted with high alert medicated patient derived human GBM1 cells assessed as clinical symptoms at 20 mg/kg,ip QD for 27 days cotreatment with Temozolomide at 42 mg/kg,po QD for 5 days; type: organism-based; details: in vivo, 648 h, time 27 day; outline: as §1
U-87 MG = assay: Induction of autophagy in human U-87 MG cells assessed as decrease in P62 expression at 0.05 to 1 uM incubated for 48 hrs by Western blot analysis; type: functional, cell-based; details: U-87MG ATCC
Outline: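 U-87 MG cells cultured two days, then exposed 48 h to increasing doses. Lysed in RIPA with protease inhibitors; 5 µg protein run on 4-20% SDS gels and transferred to PVDF. Probed for phospho/total AKT, S6, S6K, P62 and LC3, detected by ECL. Band intensities normalized to β-actin.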

[12] = Metabolic stability in mouse liver microsomes assessed as intrinsic clearance at 2.5 uM and measured upto 45 mins in presence of NADPH by LC-MS/MS analysis; type: ADME, Microsome; details: read-out: CLH
[13] = Antitumor activity in high alert medicated patient derived human GBM1 cells xenografted in immunodeficient nude mouse model assessed as tumor growth inhibition at 50 mg/kg,ip QD cotreatment with Temozolomide at 42 mg/kg,po QD and measured from 9 to 11 days; type: functional; outline: as §1

inhibition [8]: inactive
BPR [9]: 1.74
t1/2 [10]: 2 h
microsomal CLint at 2.5 µM [12]: 120 µL/min/mg
Compound: CC1(C)CCc2c(O)cc(/C=C/c3cc(O)c4c(c3)C[C@@H]3C(C)(C)[C@H](OC=O)CC[C@@]3(C)O4)cc2O1
T/C [1]: 49.91%
T/C [2]: 41.43%
Activity [3]: 329.18%
Activity [4]: 396.24%
Activity [5]: Non-Toxic
Activity [6]: Non-Toxic
T/C [7]: 70.05%
Activity [11]: Non-Toxic
Activity (U-87 MG): Dose-Dependent Effect
TGDI at 50 mg/kg [13]: 2.07%

— ChEMBL document CHEMBL5370602, “Structure-Based Design of a Lead Compound Derived from Natural Schweinfurthins with Antitumor Properties That Target Oxysterol-Binding Protein” (J Med Chem, 2023)
